In brackets after ≈: the same amount, converted by molar mass. Activity calls are given as the source filed them. No cut-off for these calls is given here.
What was measured:
[1] = Intrinsic solubility of the compound in standard phosphate buffer at pH 6.8 at 37 degC after 24 hrs by shake-flask method; format: physicochemical; conditions: read-out: Intrinsic_solubility
Summary of the method: (§1)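 Shake-flask intrinsic solubility: solid compound was added to phosphate buffer until excess remained undissolved. The thermostated saturated solution was shaken for 24 h to reach equilibrium, at 25 °C and at 37 °C.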

[2] = Octanol-water partition coefficient, log P of the compound by RP-HPLC analysis; format: physicochemical
Summary of the method: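 RP-HPLC lipophilicity: isocratic buffer pH 5.5–MeOH, 30–75% MeOH in 5% steps. Three injections per compound and five per standard at each ratio. log k' = log(tR − t0)/t0 was computed from retention times.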

[3] = Stability of the compound in 0.1 M SDS-0.01 M 7.5% (v/v) 1-propanol-NaH2PO4/H3PO4 assessed as compound recovery at 6 x 10^-8 mol/ml by micellar liquid chromatography; format: physicochemical
Summary of the method: (§2)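 Recovery: N1-acyl compounds were spiked at 7.5 x 10^-9, 6 x 10^-8 and 3.5 x 10^-7 mol/mL (ten replicates each) into pH 1.2 and 6.8 buffers, SGF and SIF. Analysis used MLC with 0.1 M SDS–7.5% 1-propanol–0.01 M NaH2PO4/H3PO4 pH 3.0, at 1 mL/min, 25 °C and 276 nm. Recovery was calculated against working standards.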

[4] = Stability of the compound in 0.1 M SDS-0.01 M 7.5% (v/v) 1-propanol-NaH2PO4/H3PO4 assessed as compound recovery at 3.5 x 10^-7 mol/ml by micellar liquid chromatography; format: physicochemical; summary of the method: as §2
[5] = Stability of the compound in simulated intestinal fluid assessed as retention time by micellar liquid chromatography; format: physicochemical; conditions: simulated gi fluid
[6] = Stability of the compound in buffer at 37 degC at pH 6.8 after 3 hrs in presence of pancreatin; format: ADME; conditions: pH 6.8, 3 h
Summary of the method: (§3)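 Compounds came from DMSO stocks of 1.0 x 10^-4 mol/mL. They were incubated at 37 °C in buffer pH 1.2 or SGF (pepsin) for 1 h, and in buffer pH 6.8 or SIF (pancreatin) for 3 h. Samples were analysed by micellar LC. Percent degradation was reported; kinetics were treated as pseudo-first-order.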

Plasma = assay: Metabolic stability of the compound in human plasma; format: ADME, cell-free
Summary of the method: (§4)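 Stability in human plasma was followed by micellar LC, with allopurinol tracked as product. Pseudo-first-order kinetics gave t1/2 or kobs.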

[7] = Intrinsic solubility of the compound in standard phosphate buffer at pH 6.8 at 25 degC after 24 hrs by shake-flask method; format: physicochemical; conditions: read-out: Intrinsic_solubility; summary of the method: as §1
[8] = Stability of the compound in 0.1 M SDS-0.01 M 7.5% (v/v) 1-propanol-NaH2PO4/H3PO4 assessed as compound recovery at 7.5 x 10^-9 mol/ml by micellar liquid chromatography; format: physicochemical; summary of the method: as §2
[9] = Stability of the compound in simulated intestinal fluid at 37 degC after 3 hrs; format: physicochemical; conditions: simulated gi fluid; summary of the method: as §3
[10] = Stability of the compound in simulated gastric fluid at 37 degC after 1 hr; format: physicochemical; conditions: simulated gi fluid; summary of the method: as §3
[11] = Stability of the compound in buffer at 37 degC at pH 1.2 after 1 hr in presence of pepsin; format: ADME; conditions: isolated protein, pH 1.2, 1 h; summary of the method: as §3
[12] = Drug degradation in 3.5% H2O2 assessed as allopurinol formation; format: physicochemical
[13] = Drug degradation in buffer at 37 degC at pH 6.8 after 3 hrs in presence of pancreatin; format: physicochemical; conditions: buffer with pancreatin, read-out: Drug degradation; summary of the method: as §3
[14] = Drug degradation in simulated gastric fluid at 37 degC after 1 hr; format: physicochemical; conditions: read-out: Drug degradation; summary of the method: as §3
[15] = Half life in human plasma; format: ADME, cell-free; summary of the method: as §4
[16] = Drug degradation in 0.1 M HCl assessed as allopurinol formation at 1 mg/ml at 90 degC; format: physicochemical; conditions: buffer
[17] = Drug degradation in simulated intestinal fluid at 37 degC after 3 hrs; format: physicochemical; conditions: read-out: Drug degradation; summary of the method: as §3
[18] = Cytotoxicity against mouse splenocytes assessed as cell viability at 50 times IC50 after 32 hrs by Alamar Blue assay; format: cell-based; conditions: splenocyte
Summary of the method: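 Viability was read by Alamar Blue and expressed as percent of untreated control. Two experiments, each in duplicate.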

[19] = Stability of the compound in simulated gastric fluid assessed as retention time by micellar liquid chromatography; format: physicochemical; conditions: simulated gi fluid
[20] = Drug degradation in 0.1 M NaOH assessed as allopurinol formation at 1 mg/ml at 90 degC; format: physicochemical
[21] = Drug degradation in buffer at 37 degC at pH 1.2 after 1 hr
Trypanosoma cruzi [22] = assay: Antimicrobial activity against Trypanosoma cruzi RA amastigotes infected in African green monkey Vero cells assessed as growth inhibition after 72 hrs by Giemsa staining-based light microscopy; format: functional, organism-based
Summary of the method: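 Vero cells irradiated at 2000 rads, seeded on coverslips and infected with bloodstream trypomastigotes of RA strain at 5:1 parasite:cell for 24 h. Free parasites were washed off and cultures incubated 72 h with compound, 0.5–50 range, triplicate, at 37 °C in 5% CO2. Vehicle 0.5% DMSO. Coverslips were methanol-fixed and Giemsa-stained. Infection rate and amastigotes per cell (100 infected cells) were read by light microscopy. IC50 estimated from percentage infection.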

[23] = Stability of the compound in 0.05 M SDS-0.01 M NaH2PO4/H3PO4 assessed as compound recovery at 6 x 10^-8 mol/ml by micellar liquid chromatography; format: physicochemical
Summary of the method: (§5)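 Analytical recovery. Standards at 7.5 × 10⁻⁹, 6 × 10⁻⁸ and 3.5 × 10⁻⁷ mol/mL, ten replicates each, were spiked into pH 1.2 and pH 6.8 buffers and into SGF and SIF. They were analysed by MLC with mobile phase 0.05 M SDS–0.01 M NaH2PO4/H3PO4 pH 3.0 at 1.25 mL/min, 25 °C, detection at 250 nm. Recovery was found concentration relative to working standards.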

[24] = Drug degradation in 0.1 M NaOH at 1 mg/ml at 90 degC after 16 hrs; format: physicochemical
Summary of the method: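 Compound at 1 mg/mL was heated in 0.1 M NaOH at 90 °C for 16 h. Percent degradation was quantified by micellar liquid chromatography.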

[25] = Stability of the compound in 0.05 M SDS-0.01 M NaH2PO4/H3PO4 assessed as compound recovery at 7.5 x 10^-9 mol/ml by micellar liquid chromatography; format: physicochemical; summary of the method: as §5
Trypanosoma cruzi [26] = assay: Antimicrobial activity against Trypanosoma cruzi RA amastigotes infected in African green monkey Vero cells assessed as growth inhibition at 1 ug/ml after 72 hrs by Giemsa staining-based light microscopy; format: functional, organism-based
Summary of the method: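 RA-strain bloodstream trypomastigotes infected irradiated Vero cells (2000 rads) on coverslips at a 5:1 parasite:cell ratio for 24 h. Cells were washed, then exposed to 1 ug/mL compound for 72 h at 37 °C in 5% CO2. Coverslips were fixed in methanol and Giemsa-stained. Infected cells were scored by light microscopy against untreated infected cultures.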

[27] = Stability of the compound in 0.05 M SDS-0.01 M NaH2PO4/H3PO4 assessed as compound recovery at 3.5 x 10^-7 mol/ml by micellar liquid chromatography; format: physicochemical; summary of the method: as §5
[28] = Dissociation constant, pKa of the compound at 25 degC; format: physicochemical
Summary of the method: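 pKa computed with ACDpKa software. Only for the parent drug was it checked against a pH-solubility profile at 25 °C.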

Trypanosoma cruzi [29] = assay: Antimicrobial activity against blood stream form of Trypanosoma cruzi RA assessed as growth inhibition at 1 to 70 ug/ml after 24 hrs by Neubauer chamber counting analysis; format: functional, organism-based
Summary of the method: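 RA-strain bloodstream trypomastigotes were enriched from infected-mouse blood at peak parasitemia. They were used at 1.5 x 10^6/mL in RPMI 1640 with 10% FCS. Parasites were exposed for 24 h at 37 °C in 5% CO2 to 0–70 ug/mL compound from 40 mM DMSO stocks (final DMSO <0.5%). 0.5% DMSO served as negative control. Surviving parasites were counted by Neubauer chamber. Three independent experiments, each in triplicate.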

CCCc1nc2n[nH]cc2c(=O)[nH]1
solubility thermodynamic at 24 h [1]: 2560 µg/mL (≈ 14.4 mM)
logP [2]: 1.14
Drug recovery [3]: 99.59%
Drug recovery [4]: 100.27%
Retention_time [5]: 7.8 min
Stability [6]: Stable
Stability (Plasma): 100%
solubility thermodynamic at 24 h [7]: 2070 µg/mL (≈ 11.6 mM)
Drug recovery [8]: 101.17%
Stability [9]: Stable
Stability [10]: Stable
Stability [11]: Stable

CCCC(=O)n1ncc2c(O)ncnc21
Stability [12]: Unstable
solubility thermodynamic at 24 h [1]: > 65 µg/mL
logP [2]: 1.99
metabolised at 3 h [13]: 100%
Drug recovery [3]: 101.42%
degraded at 1 h [14]: 26.5%
Drug recovery [4]: 100.3%
half-life [15]: 6.1 min
Stability [16]: Unstable
degraded at 3 h [17]: 100%
Activity [18]: Non-toxic
Stability (Plasma): Unstable
solubility thermodynamic at 24 h [7]: > 65 µg/mL
Drug recovery [8]: 103.11%
Retention_time [19]: 7.7 min
Stability [20]: Unstable
metabolised at 1 h [21]: 27%

Oc1ncnc2[nH]ncc12 [ALLOPURINOL]
solubility thermodynamic at 24 h [1]: 900 µg/mL (≈ 6.61 mM)
IC50 (Trypanosoma cruzi [22]): 9.62 µM
inhibition (Trypanosoma cruzi [22]): Dose-dependent effect
Drug recovery [23]: 98.85%
Drug recovery [3]: 98.55%
Drug recovery [4]: 97.54%
Retention_time [5]: 2.6 min
Stability [24]: Stable
Drug recovery [25]: 97.37%
Activity [18]: Non-toxic
Stability (Plasma): 100%
solubility thermodynamic at 24 h [7]: 490 µg/mL (≈ 3.6 mM)
Drug recovery [8]: 102.4%
Retention_time [19]: 2.4 min
growth inhibition (GI) (Trypanosoma cruzi [26]): Active
Drug recovery [27]: 100.17%
pKa [28]: 9.7

CCCC(=O)n1ncc2c(=O)[nH]cnc21
IC50 (Trypanosoma cruzi [22]): 11.3 µM
inhibition (Trypanosoma cruzi [22]): Dose-dependent effect
growth inhibition (GI) (Trypanosoma cruzi [29]): inactive
growth inhibition (GI) (Trypanosoma cruzi [26]): Active

CC(=O)n1ncc2c(O)ncnc21
Stability [12]: Unstable
solubility thermodynamic at 24 h [1]: > 65 µg/mL
logP [2]: 0.4
metabolised at 3 h [13]: 100%
Drug recovery [3]: 102.42%
degraded at 1 h [14]: 18.9%
Drug recovery [4]: 99.04%
half-life [15]: 8.4 min
Stability [16]: Unstable
degraded at 3 h [17]: 100%
Stability (Plasma): Unstable
solubility thermodynamic at 24 h [7]: > 65 µg/mL
Drug recovery [8]: 98.03%
Retention_time [19]: 3 min
Stability [20]: Unstable
metabolised at 1 h [21]: 17.1%

CCc1nc(O)c2c[nH]nc2n1
solubility thermodynamic at 24 h [1]: 940 µg/mL (≈ 5.73 mM)
logP [2]: 0.52
Drug recovery [3]: 97.07%
Drug recovery [4]: 97.78%
Retention_time [5]: 4.7 min
Stability [6]: Stable
Stability (Plasma): 100%
solubility thermodynamic at 24 h [7]: 710 µg/mL (≈ 4.32 mM)
Drug recovery [8]: 101.19%
growth inhibition (GI) (Trypanosoma cruzi [29]): inactive
Stability [9]: Stable
growth inhibition (GI) (Trypanosoma cruzi [26]): Active
Stability [10]: Stable
Stability [11]: Stable

CCC(=O)n1ncc2c(O)ncnc21
Stability [12]: Unstable
solubility thermodynamic at 24 h [1]: > 65 µg/mL
logP [2]: 1.22
metabolised at 3 h [13]: 100%
Drug recovery [3]: 103.09%
degraded at 1 h [14]: 32%
Drug recovery [4]: 103.18%
half-life [15]: 9.5 min
Stability [16]: Unstable
degraded at 3 h [17]: 100%
Stability (Plasma): Unstable
solubility thermodynamic at 24 h [7]: > 65 µg/mL
Drug recovery [8]: 99.74%
Retention_time [19]: 4 min
Stability [20]: Unstable
metabolised at 1 h [21]: 30.3%

O=C(Cn1ccnc1[N+](=O)[O-])NCc1ccccc1
growth inhibition (GI) (Trypanosoma cruzi [26]): Active

CC(=O)n1ncc2c(=O)[nH]cnc21
growth inhibition (GI) (Trypanosoma cruzi [29]): inactive

CCCc1nc(O)c2c[nH]nc2n1
growth inhibition (GI) (Trypanosoma cruzi [29]): inactive

CCC(=O)n1ncc2c(=O)[nH]cnc21
growth inhibition (GI) (Trypanosoma cruzi [29]): inactive
